Laboratory results from paper PMC3579768 (Biochemistry, 2012).
Bridge positions count the residues as written; N and C are the ends. Ends that are not written are not given here.

Experiments:
[1] = Sedimentation equilibrium analytical ultracentrifugation; format: physicochemical
In short: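 Absorbance optics at 280 nm, 20 °C, An-50 Ti rotor. Samples were 400 μL of the oxidized peptide in 10 mM sodium phosphate, pH set with 1 N HCl: pH 8 (183, 230, 283 μM), pH 7 (165–288 μM), pH 6 (210, 330 μM), pH 4 (236, 288 μM), pH 2 (189, 238, 293 μM). Buffer viscosity, density and partial specific volume were computed for 20 °C.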

[2] = Sedimentation velocity analytical ultracentrifugation; format: physicochemical; conditions: for sedimentation coefficient (s20,w), DCDT+ analysis: 20 °C
In short: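 An-50 Ti rotor, double-sector charcoal-epon cells, interference or absorbance optics. 400 μL peptide sample against buffer reference, prepared just before the run, pH set with 1 N HCl. Buffers: 10 mM sodium phosphate (pH 7, 6, 4, 2; NaCl 50, 150, 500 mM) and 20 mM Tris-HCl or HEPES pH 7, ± 50 mM MgCl2/CaCl2. Fitting used c(s) Lamm and g(s*) from 22–26 scans, with modelled monomer/dimer/tetramer S-values.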

HD5ox = conditions: SPR, pH 7.4, 150 mM NaCl; cited from earlier work
NMR relaxation = format: physicochemical; conditions: 90:10 H2O/D2O
AUC = target: the molecule itself; test: AUC

Molecule	best-fit molecular weight by sedimentation equilibrium ([1]; pH 2.0, 10 mM sodium phosphate buffer, 189-293 μM, 20 °C)	oligomeric molecular weight to which the sedimentation equilibrium fit converged ([1]; pH 4.0, 6.0 and 8.0, 10 mM sodium phosphate buffer)	effect of Mg(II) and Ca(II) on the sedimentation coefficient ([2]; 50 mM MgCl2 or CaCl2 in 20 mM Tris-HCl or HEPES buffer, pH 7.0)	minimum frictional ratio (f/f0) ([2]; Equation 2, ssphere/s20,w, all buffers)	oligomeric form from comparison of experimental and calculated S-values ([2]; aqueous buffer at neutral pH, concentrations ≥30 μM)	sedimentation coefficient (s20,w), DCDT+ analysis ([2]; pH 2.0, 10 mM sodium phosphate buffer, 194 μM) [S]	sedimentation coefficient (s20,w), DCDT+ analysis ([2]; pH 4.0, 10 mM sodium phosphate buffer, 131 μM) [S]	sedimentation coefficient (s20,w), DCDT+ analysis ([2]; pH 6.0, 10 mM sodium phosphate buffer, 161 μM) [S]	sedimentation coefficient (s20,w), DCDT+ analysis ([2]; pH 7.0, 10 mM sodium phosphate buffer) [S]	effect of NaCl on the sedimentation coefficient ([2]; up to 500 mM NaCl, pH 7, 10 mM sodium phosphate buffer)	HD5ox concentration above which evidence for higher-order oligomers was reported (HD5ox) [µM]	molecular weight estimated from TRACT Tc (NMR relaxation; 340 μM 13C,15N-HD5ox, pH 4)	rotational correlation time Tc, [15N,1H]-TRACT method (NMR relaxation; 340 μM 13C,15N-HD5ox, pH 4 (TFA))	oligomerization state under the NMR sample conditions (NMR relaxation; 340 μM, pH 4, unbuffered)	Kd (AUC) [µM]	stoichiometry N (AUC)
Human defensin 5 (ATCYCRTGRCATRESLSGVCEISGRLYRLCCR; disulfide 10-30, 5-20, 3-31; also: 15N or 13C,15N labelled in NMR samples) [HD5ox]	7,079 Da	tetrameric	negligible impact	~ 1.2	tetrameric	1.0	1.2	1.6	1.8	no effect	> 8	ca. 6.8 kDa	ca. 4.1 ns	dimer	–	–
ATCYCRTGRCATRESLSGVCEISGRLYRLCCR (peptide, UniProt Q01523 63-94, looked up, disulfide 10-30, 5-20, 3-31; also: 15N or 13C,15N labelled in NMR samples) [Human defensin 5, oxidized form (HD5ox)]	–	–	–	–	–	–	–	–	–	–	–	–	–	–	< 30	4
